Test results published in ChEMBL document CHEMBL1152173, “Synthesis and in vitro evaluation of the antifungal activities of dihydropyrimidinones” (2008).
In brackets after ≈: the same amount, converted by molar mass. Activity calls are given as the source filed them. No cut-off for these calls is given here.

How the values were obtained:
Trichoderma koningii [1] = test: Antifungal activity against Trichoderma koningii assessed as radial growth at 1% after 72 hrs by poison food technique of Flack relative to control; assay type: functional
Procedure, shortened: (§1)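 Acetone stock added to molten sterilized PDA to final 0.5–7%, plated in 90 mm dishes with compound-free plates as control. Each plate was inoculated with a 9 mm disc from a 4-day-old culture, incubated at 25 ± 1 °C, and colony diameter measured at 24 h intervals. % inhibition = (control − treatment)/control × 100; three replicates averaged.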

Trichoderma koningii [2] = test: Antifungal activity against Trichoderma koningii assessed as radial growth at 3% after 72 hrs by poison food technique of Flack relative to control; assay type: functional; procedure, shortened: as §1
Trichoderma koningii [3] = test: Antifungal activity against Trichoderma koningii assessed as radial growth at 5% after 72 hrs by poison food technique of Flack relative to control; assay type: functional; procedure, shortened: as §1
Trichoderma koningii [4] = test: Antifungal activity against Trichoderma koningii assessed as radial growth at 7% after 72 hrs by poison food technique of Flack relative to control; assay type: functional; procedure, shortened: as §1
Trichoderma hamatum [5] = test: Antifungal activity against Trichoderma hamatum assessed as radial growth at 0.5% after 24 hrs by poison food technique of Flack relative to control; assay type: functional
Trichoderma hamatum [6] = test: Antifungal activity against Trichoderma hamatum assessed as radial growth at 1% after 24 hrs by poison food technique of Flack relative to control; assay type: functional
Trichoderma hamatum [7] = test: Antifungal activity against Trichoderma hamatum assessed as radial growth at 3% after 24 hrs by poison food technique of Flack relative to control; assay type: functional
Trichoderma hamatum [8] = test: Antifungal activity against Trichoderma hamatum assessed as radial growth at 5% after 24 hrs by poison food technique of Flack relative to control; assay type: functional; procedure, shortened: as §1
Trichoderma hamatum [9] = test: Antifungal activity against Trichoderma hamatum assessed as radial growth at 7% after 24 hrs by poison food technique of Flack relative to control; assay type: functional; procedure, shortened: as §1
Trichoderma hamatum [10] = test: Antifungal activity against Trichoderma hamatum assessed as radial growth at 0.5% after 48 hrs by poison food technique of Flack relative to control; assay type: functional
Trichoderma hamatum [11] = test: Antifungal activity against Trichoderma hamatum assessed as radial growth at 1% after 48 hrs by poison food technique of Flack relative to control; assay type: functional
Trichoderma hamatum [12] = test: Antifungal activity against Trichoderma hamatum assessed as radial growth at 3% after 48 hrs by poison food technique of Flack relative to control; assay type: functional
Trichoderma hamatum [13] = test: Antifungal activity against Trichoderma hamatum assessed as radial growth at 5% after 48 hrs by poison food technique of Flack relative to control; assay type: functional; procedure, shortened: as §1
Trichoderma hamatum [14] = test: Antifungal activity against Trichoderma hamatum assessed as radial growth at 7% after 48 hrs by poison food technique of Flack relative to control; assay type: functional; procedure, shortened: as §1
Trichoderma hamatum [15] = test: Antifungal activity against Trichoderma hamatum assessed as radial growth at 0.5% after 72 hrs by poison food technique of Flack relative to control; assay type: functional
Trichoderma hamatum [16] = test: Antifungal activity against Trichoderma hamatum assessed as radial growth at 1% after 72 hrs by poison food technique of Flack relative to control; assay type: functional
Trichoderma hamatum [17] = test: Antifungal activity against Trichoderma hamatum assessed as radial growth at 3% after 72 hrs by poison food technique of Flack relative to control; assay type: functional
Trichoderma hamatum [18] = test: Antifungal activity against Trichoderma hamatum assessed as radial growth at 5% after 72 hrs by poison food technique of Flack relative to control; assay type: functional; procedure, shortened: as §1
Trichoderma koningii [19] = test: Antifungal activity against Trichoderma koningii assessed as radial growth at 0.5% after 24 hrs by poison food technique of Flack relative to control; assay type: functional; procedure, shortened: as §1
Trichoderma koningii [20] = test: Antifungal activity against Trichoderma koningii assessed as radial growth at 1% after 24 hrs by poison food technique of Flack relative to control; assay type: functional; procedure, shortened: as §1
Trichoderma koningii [21] = test: Antifungal activity against Trichoderma koningii assessed as radial growth at 3% after 24 hrs by poison food technique of Flack relative to control; assay type: functional; procedure, shortened: as §1
Trichoderma koningii [22] = test: Antifungal activity against Trichoderma koningii assessed as radial growth at 5% after 24 hrs by poison food technique of Flack relative to control; assay type: functional; procedure, shortened: as §1
Trichoderma koningii [23] = test: Antifungal activity against Trichoderma koningii assessed as radial growth at 7% after 24 hrs by poison food technique of Flack relative to control; assay type: functional; procedure, shortened: as §1
Trichoderma koningii [24] = test: Antifungal activity against Trichoderma koningii assessed as radial growth at 0.5% after 48 hrs by poison food technique of Flack relative to control; assay type: functional; procedure, shortened: as §1
Trichoderma koningii [25] = test: Antifungal activity against Trichoderma koningii assessed as radial growth at 1% after 48 hrs by poison food technique of Flack relative to control; assay type: functional; procedure, shortened: as §1
Trichoderma koningii [26] = test: Antifungal activity against Trichoderma koningii assessed as radial growth at 3% after 48 hrs by poison food technique of Flack relative to control; assay type: functional; procedure, shortened: as §1
Trichoderma koningii [27] = test: Antifungal activity against Trichoderma koningii assessed as radial growth at 7% after 48 hrs by poison food technique of Flack relative to control; assay type: functional; procedure, shortened: as §1
Trichoderma koningii [28] = test: Antifungal activity against Trichoderma koningii assessed as radial growth at 0.5% after 72 hrs by poison food technique of Flack relative to control; assay type: functional; procedure, shortened: as §1
Trichoderma hamatum [29] = test: Antifungal activity against Trichoderma hamatum assessed as radial growth at 7% after 24 hrs by poison food technique of Flack; assay type: functional, organism-based
Procedure, shortened: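 Poisoned-food method: acetone stock mixed into molten sterilized potato dextrose agar to final 0.5, 1, 3, 5 or 7%, poured into 90 mm plates. Plates were inoculated with a 9 mm mycelial disc from a 4-day-old pure culture and incubated at 25 ± 1 °C. Colony diameter (mm) was read every 24 h; mean of three replicates.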

Aspergillus niger [30] = test: Antifungal activity against Aspergillus niger assessed as radial growth at 1% after 24 hrs by poison food technique of Flack relative to control; assay type: functional
Aspergillus niger [31] = test: Antifungal activity against Aspergillus niger assessed as radial growth at 3% after 24 hrs by poison food technique of Flack relative to control; assay type: functional
Aspergillus niger [32] = test: Antifungal activity against Aspergillus niger assessed as radial growth at 5% after 24 hrs by poison food technique of Flack relative to control; assay type: functional
Aspergillus niger [33] = test: Antifungal activity against Aspergillus niger assessed as radial growth at 7% after 24 hrs by poison food technique of Flack relative to control; assay type: functional
Aspergillus niger [34] = test: Antifungal activity against Aspergillus niger assessed as radial growth at 1% after 48 hrs by poison food technique of Flack relative to control; assay type: functional
Aspergillus niger [35] = test: Antifungal activity against Aspergillus niger assessed as radial growth at 3% after 48 hrs by poison food technique of Flack relative to control; assay type: functional
Aspergillus niger [36] = test: Antifungal activity against Aspergillus niger assessed as radial growth at 5% after 48 hrs by poison food technique of Flack relative to control; assay type: functional
Aspergillus niger [37] = test: Antifungal activity against Aspergillus niger assessed as radial growth at 7% after 48 hrs by poison food technique of Flack relative to control; assay type: functional
Aspergillus niger [38] = test: Antifungal activity against Aspergillus niger assessed as radial growth at 0.5% after 72 hrs by poison food technique of Flack relative to control; assay type: functional
Aspergillus niger [39] = test: Antifungal activity against Aspergillus niger assessed as radial growth at 1% after 72 hrs by poison food technique of Flack relative to control; assay type: functional
Aspergillus niger [40] = test: Antifungal activity against Aspergillus niger assessed as radial growth at 3% after 72 hrs by poison food technique of Flack relative to control; assay type: functional
Aspergillus niger [41] = test: Antifungal activity against Aspergillus niger assessed as radial growth at 5% after 72 hrs by poison food technique of Flack relative to control; assay type: functional
Aspergillus niger [42] = test: Antifungal activity against Aspergillus niger assessed as radial growth at 7% after 72 hrs by poison food technique of Flack relative to control; assay type: functional
Trichoderma hamatum [43] = test: Antifungal activity against Trichoderma hamatum; assay type: functional
Trichoderma koningii [44] = test: Antifungal activity against Trichoderma koningii; assay type: functional
Aspergillus niger [45] = test: Antifungal activity against Aspergillus niger; assay type: functional

SMILES: CCOC(=O)C1=C(C)NC(=O)NC1c1ccccc1O (stereo not given)
- inhibition (INH) (Trichoderma koningii [1]): 0.67%
- inhibition (INH) (Trichoderma koningii [2]): 25.16%
- inhibition (INH) (Trichoderma koningii [3]): 55.7%
- inhibition (INH) (Trichoderma koningii [4]): 97.31%
- inhibition (INH) (Trichoderma hamatum [5]): 0%
- inhibition (INH) (Trichoderma hamatum [6]): 21.05%
- inhibition (INH) (Trichoderma hamatum [7]): 63.84%
- inhibition (INH) (Trichoderma hamatum [8]): 89.47%
- inhibition (INH) (Trichoderma hamatum [9]): 100%
- inhibition (INH) (Trichoderma hamatum [10]): 0%
- inhibition (INH) (Trichoderma hamatum [11]): 22.44%
- inhibition (INH) (Trichoderma hamatum [12]): 68.75%
- inhibition (INH) (Trichoderma hamatum [13]): 94.23%
- inhibition (INH) (Trichoderma hamatum [14]): 100%
- inhibition (INH) (Trichoderma hamatum [15]): 0%
- inhibition (INH) (Trichoderma hamatum [16]): 15.84%
- inhibition (INH) (Trichoderma hamatum [17]): 59.1%
- inhibition (INH) (Trichoderma hamatum [18]): 95.07%
- inhibition (INH) (Trichoderma koningii [19]): 0%
- inhibition (INH) (Trichoderma koningii [20]): 0%
- inhibition (INH) (Trichoderma koningii [21]): 50.72%
- inhibition (INH) (Trichoderma koningii [22]): 79.71%
- inhibition (INH) (Trichoderma koningii [23]): 100%
- inhibition (INH) (Trichoderma koningii [24]): 0%
- inhibition (INH) (Trichoderma koningii [25]): 5.2%
- inhibition (INH) (Trichoderma koningii [26]): 38.81%
- inhibition (INH) (Trichoderma koningii [27]): 100%
- inhibition (INH) (Trichoderma koningii [28]): 0%
- Activity (Trichoderma hamatum [29]): Active
- inhibition (INH) (Aspergillus niger [30]): 0%
- inhibition (INH) (Aspergillus niger [31]): 37.6%
- inhibition (INH) (Aspergillus niger [32]): 40%
- inhibition (INH) (Aspergillus niger [33]): 100%
- inhibition (INH) (Aspergillus niger [34]): 17.75%
- inhibition (INH) (Aspergillus niger [35]): 64.58%
- inhibition (INH) (Aspergillus niger [36]): 65.66%
- inhibition (INH) (Aspergillus niger [37]): 100%
- inhibition (INH) (Aspergillus niger [38]): 33.35%
- inhibition (INH) (Aspergillus niger [39]): 16.07%
- inhibition (INH) (Aspergillus niger [40]): 60.71%
- inhibition (INH) (Aspergillus niger [41]): 66.07%
- inhibition (INH) (Aspergillus niger [42]): 92.85%
- MIC (Trichoderma hamatum [43]): 0.025 µg/mL (≈ 0.0905 µM)
- MIC (Trichoderma koningii [44]): 0.025 µg/mL (≈ 0.0905 µM)
- MIC (Aspergillus niger [45]): 0.025 µg/mL (≈ 0.0905 µM)

SMILES: CCOC(=O)C1=C(C)NC(=S)NC1c1ccc(N(C)C)cc1 (stereo not given)
- inhibition (INH) (Trichoderma koningii [1]): 0%
- inhibition (INH) (Trichoderma koningii [2]): 15.77%
- inhibition (INH) (Trichoderma koningii [3]): 88.29%
- inhibition (INH) (Trichoderma koningii [4]): 91.1%
- inhibition (INH) (Trichoderma hamatum [5]): 8.92%
- inhibition (INH) (Trichoderma hamatum [6]): 21.42%
- inhibition (INH) (Trichoderma hamatum [7]): 75%
- inhibition (INH) (Trichoderma hamatum [8]): 100%
- inhibition (INH) (Trichoderma hamatum [9]): 100%
- inhibition (INH) (Trichoderma hamatum [10]): 5.25%
- inhibition (INH) (Trichoderma hamatum [11]): 12.4%
- inhibition (INH) (Trichoderma hamatum [12]): 74.44%
- inhibition (INH) (Trichoderma hamatum [13]): 100%
- inhibition (INH) (Trichoderma hamatum [14]): 100%
- inhibition (INH) (Trichoderma hamatum [15]): 8.39%
- inhibition (INH) (Trichoderma hamatum [16]): 13.9%
- inhibition (INH) (Trichoderma hamatum [17]): 40.39%
- inhibition (INH) (Trichoderma hamatum [18]): 96.68%
- inhibition (INH) (Trichoderma koningii [19]): 0%
- inhibition (INH) (Trichoderma koningii [20]): 3.84%
- inhibition (INH) (Trichoderma koningii [21]): 41.69%
- inhibition (INH) (Trichoderma koningii [22]): 92.3%
- inhibition (INH) (Trichoderma koningii [23]): 100%
- inhibition (INH) (Trichoderma koningii [24]): 0%
- inhibition (INH) (Trichoderma koningii [25]): 0%
- inhibition (INH) (Trichoderma koningii [26]): 18.75%
- inhibition (INH) (Trichoderma koningii [27]): 95.31%
- inhibition (INH) (Trichoderma koningii [28]): 0%
- Activity (Trichoderma hamatum [29]): Active
- inhibition (INH) (Aspergillus niger [30]): 13.6%
- inhibition (INH) (Aspergillus niger [31]): 30%
- inhibition (INH) (Aspergillus niger [32]): 100%
- inhibition (INH) (Aspergillus niger [33]): 100%
- inhibition (INH) (Aspergillus niger [34]): 0%
- inhibition (INH) (Aspergillus niger [35]): 40%
- inhibition (INH) (Aspergillus niger [36]): 100%
- inhibition (INH) (Aspergillus niger [37]): 100%
- inhibition (INH) (Aspergillus niger [38]): 0%
- inhibition (INH) (Aspergillus niger [39]): 0%
- inhibition (INH) (Aspergillus niger [40]): 51.98%
- inhibition (INH) (Aspergillus niger [41]): 78.39%
- inhibition (INH) (Aspergillus niger [42]): 100%
- MIC (Trichoderma hamatum [43]): 0.025 µg/mL (≈ 0.0783 µM)
- MIC (Trichoderma koningii [44]): 0.025 µg/mL (≈ 0.0783 µM)
- MIC (Aspergillus niger [45]): 0.35 µg/mL (≈ 1.1 µM)
